Measured values reported in ChEMBL document CHEMBL1148017, “Radioiodination of new EGFR inhibitors as potential SPECT agents for molecular imaging of breast cancer” (Bioorg Med Chem, 2007).
Active and inactive are the calls of the source. The rule behind the calls is not given here.

Experiments:
Stomach [1] = assay: Biodistribution in CD1 mouse stomach at 175 to 200 kBq, iv after 1 hr; type: ADME, organism-based; conditions: in vivo
Outline: (§1)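 Female CD-1 mice (20-25 g, groups of 5) given the radioiodinated compound via tail vein, 175-200 kBq in saline (100 µL) with 0.1% Tween 20. Injected dose taken as syringe activity before minus after. Killed at 1 and 4 h; organs removed, weighed and gamma-counted. Values are % ID per total organ, mean ± SD.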

Thyroid gland [2] = assay: Biodistribution in CD1 mouse thyroid at 175 to 200 kBq, iv after 1 hr; type: ADME, organism-based; conditions: in vivo; outline: as §1
Liver [3] = assay: Biodistribution in CD1 mouse liver at 175 to 200 kBq, iv after 4 hrs; type: ADME, organism-based; conditions: in vivo; outline: as §1
[4] = Partition coefficient, log P at pH 7.4; type: physicochemical; conditions: octanol/water
Outline: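 Shake-flask method with back-extraction. Radiotracer placed in mutually saturated octanol and PBS pH 7.4, vortexed and centrifuged (3000 rpm, 10 min, rt). Both phases gamma-counted. 0.5 mL of octanol re-extracted against an equal volume of PBS and counting repeated. log P is taken from the octanol/buffer count ratio.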

Thyroid gland [5] = assay: Biodistribution in CD1 mouse thyroid at 175 to 200 kBq, iv after 4 hrs; type: ADME, organism-based; conditions: in vivo; outline: as §1
Serum = assay: Protein binding in human serum; type: ADME, cell-free
Outline: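 Radioiodinated tracer (≈370 kBq) incubated in 1 mL fresh human serum at 37 °C. Duplicate 100 µL samples taken at 15 min, 1, 2, 4 and 21 h. Proteins precipitated with 200 µL ethanol, cooled to 4 °C and centrifuged. Pellet washed with ethanol and gamma-counted. Pellet activity is expressed as % of total activity.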

Liver [6] = assay: Biodistribution in CD1 mouse liver at 175 to 200 kBq, iv after 1 hr; type: ADME, organism-based; conditions: in vivo; outline: as §1
Stomach [7] = assay: Biodistribution in CD1 mouse stomach at 175 to 200 kBq, iv after 4 hrs; type: ADME, organism-based; conditions: in vivo; outline: as §1
A-431 = assay: Growth inhibition of human A431 cells by MTT assay; type: functional, cell-based
Outline: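 A431 cells kept in high-glucose D-MEM with 10% foetal calf serum, 37 °C, 5% CO2. Plated at 3×10^3 cells/well and grown 24 h, then exposed to 1–50 µM compound (4 replicates) for 24, 48 and 72 h. MTT 1 mg/mL in phenol-red-free RPMI for 4 h, isopropanol solubilisation, A540 against 620 nm reference. % of untreated control plotted semi-log against concentration; IC50 read from the curve.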

[8] = target: Epidermal growth factor receptor (Homo sapiens) (UniProt P00533); assay: Inhibition of EGFR autophosphorylation in human A431 cells at 1 uM; type: cell-based; conditions: A-431
Chain of Epidermal growth factor receptor (Homo sapiens) (P00533 whole entry): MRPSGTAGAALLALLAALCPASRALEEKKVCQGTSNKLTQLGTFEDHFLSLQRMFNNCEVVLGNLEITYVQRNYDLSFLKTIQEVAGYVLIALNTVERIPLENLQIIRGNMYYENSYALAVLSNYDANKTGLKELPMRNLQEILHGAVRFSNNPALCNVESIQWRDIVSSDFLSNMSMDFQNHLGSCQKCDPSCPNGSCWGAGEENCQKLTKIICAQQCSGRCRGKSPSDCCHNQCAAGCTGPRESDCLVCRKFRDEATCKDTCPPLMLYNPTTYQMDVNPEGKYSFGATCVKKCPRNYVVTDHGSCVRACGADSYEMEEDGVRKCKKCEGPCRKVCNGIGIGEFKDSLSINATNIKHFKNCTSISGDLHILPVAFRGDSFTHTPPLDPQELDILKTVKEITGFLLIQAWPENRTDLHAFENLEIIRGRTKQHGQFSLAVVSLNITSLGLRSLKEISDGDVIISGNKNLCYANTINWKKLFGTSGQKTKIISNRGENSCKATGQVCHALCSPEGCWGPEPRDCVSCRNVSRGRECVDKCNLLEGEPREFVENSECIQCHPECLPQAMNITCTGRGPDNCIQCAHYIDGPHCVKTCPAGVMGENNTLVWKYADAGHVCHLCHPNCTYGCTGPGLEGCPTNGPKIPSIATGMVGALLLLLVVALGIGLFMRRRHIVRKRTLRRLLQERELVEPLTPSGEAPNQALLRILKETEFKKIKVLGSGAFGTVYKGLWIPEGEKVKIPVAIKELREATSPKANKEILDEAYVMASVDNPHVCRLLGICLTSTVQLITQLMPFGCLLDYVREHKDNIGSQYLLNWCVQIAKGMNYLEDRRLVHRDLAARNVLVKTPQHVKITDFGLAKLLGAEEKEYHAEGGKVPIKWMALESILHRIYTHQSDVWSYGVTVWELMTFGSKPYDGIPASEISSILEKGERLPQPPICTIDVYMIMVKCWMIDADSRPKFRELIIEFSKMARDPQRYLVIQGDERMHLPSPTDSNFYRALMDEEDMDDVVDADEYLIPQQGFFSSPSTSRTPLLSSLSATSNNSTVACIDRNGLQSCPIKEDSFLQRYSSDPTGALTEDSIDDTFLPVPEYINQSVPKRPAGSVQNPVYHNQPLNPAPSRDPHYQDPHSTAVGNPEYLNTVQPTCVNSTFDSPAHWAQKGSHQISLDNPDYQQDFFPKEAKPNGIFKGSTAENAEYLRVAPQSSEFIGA
Outline: (§2)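 A431 cells grown to about 70% confluence, serum-starved 24 h, then given compound (0.1–5 µM) for 2 h and stimulated with EGF 20 ng/mL for 5 min. Lysates loaded at equal total protein (BCA), run on 8% SDS-PAGE and blotted to PVDF. Probed with anti-phosphotyrosine PY20 and an HRP anti-mouse secondary, detected by ECL. Bands quantified against controls with and without EGF, no drug.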

[9] = target: Epidermal growth factor receptor (Homo sapiens) (UniProt P00533); assay: Inhibition of EGFR autophosphorylation in human A431 cells at 0.1 uM; type: cell-based; conditions: A-431; outline: as §2

Row | Compound | Drug uptake (Stomach [1]) | Drug uptake (Thyroid gland [2]) | Drug uptake (Liver [3]) | logD [4] | Drug uptake (Thyroid gland [5]) | Activity (Serum) | Drug uptake (Liver [6]) | Drug uptake (Stomach [7]) | IC50 (A-431) | inhibition [8] | Activity [9]
1 | O=C(CC[125I])Nc1ccc2ncnc(Nc3ccc(F)c(Cl)c3)c2c1 | 35.2 %ID | 5.7 %ID | 2.3 %ID | 2.25 | 13.2 %ID | 6% | 6.1 %ID | 3.9 %ID |  |  | 
2 | O=C(CCI)Nc1ccc2ncnc(Nc3ccc(F)c(Cl)c3)c2c1 |  |  |  |  |  |  |  |  | 2000 nM | 100% | Active
3 | Nc1ccc2ncnc(Nc3ccc(F)c(Cl)c3)c2c1 |  |  |  |  |  |  |  |  | 25000 nM | 95% | 
4 | O=C(CCBr)Nc1ccc2ncnc(Nc3ccc(F)c(Cl)c3)c2c1 |  |  |  |  |  |  |  |  | 3000 nM | 100% | Active
